Reference: ChEMBL document CHEMBL1811851, “Identification of a potent, state-dependent inhibitor of Nav1.7 with oral efficacy in the formalin model of persistent pain” (J Med Chem, 2011)
Values after ≈ are worked out from the molar mass of the structure shown.

Tests used:
[1] = Aqueous solubility of the compound in PBS pH 7.4; format: physicochemical
[2] = Aqueous solubility of the compound in 0.01 N HCl; format: physicochemical
LLC-PK1 [3] = assay: Apparent permeability of the compound from basolateral to apical direction in pig LLC-PK1 cells expressing human MDR1; format: ADME, cell-based, Sus scrofa
Outline: (§1)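 MDR1-LLC-PK1 pig kidney cells expressing human MDR1; compound at 5 μM with 0.1% BSA; apparent permeability measured apical-to-basolateral and basolateral-to-apical.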

LLC-PK1 [4] = assay: Apparent permeability of the compound from apical to basolateral direction in pig LLC-PK1 cells expressing human MDR1; format: ADME, cell-based, Sus scrofa; outline: as §1
[5] = AUC in Sprague-Dawley rat at 0.5 mg/kg, iv; format: ADME, organism-based; set-up: dose 0.5 mg/kg, route intravenous; details: plasma
Outline: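 Male Sprague-Dawley rats dosed intravenously at 0.5 mg/kg in 0.5 mL/kg of 100% DMSO; pharmacokinetic parameters derived from plasma exposure.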

[6] = Aqueous solubility of the compound in SIF pH 6.8; format: physicochemical
[7] = Oral bioavailability in Sprague-Dawley rat at 2 mg/kg; format: ADME, organism-based; details: in vivo
Outline: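 Male Sprague-Dawley rats; oral dose 2 mg/kg in 10 mL/kg vehicle (30% hydroxypropyl-β-cyclodextrin pH 2.2 with methanesulfonic acid, or 1% Tween 80/2% HPMC pH 2.2 with HCl), compared with 0.5 mg/kg iv in DMSO.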

Rattus norvegicus [8] = assay: Plasma concentration in formalin-induced Sprague-Dawley rat at 3 mg/kg, po by open-field test; format: ADME, organism-based; set-up: dose 3 mg/kg, route oral; details: in vivo
Outline: (§2)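 Rats dosed orally 2 h before formalin; plasma sampled right after the formalin test (3 h post-dose) for total drug concentration.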

Rattus norvegicus [9] = assay: Plasma concentration in formalin-induced Sprague-Dawley rat at 10 mg/kg, po by open-field test; format: ADME, organism-based; set-up: dose 10 mg/kg, route oral; details: in vivo; outline: as §2
Rattus norvegicus [10] = assay: Plasma concentration in Sprague-Dawley rat at 20 mg/kg, po by open-field test; format: ADME, organism-based; set-up: dose 20 mg/kg, route oral; details: in vivo
Outline: (§3)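 Naive rats given oral doses of 3–30 mg/kg (n = 8 per dose), timed so recording began at the same post-dose interval as the formalin test; open-field photobeam beam breaks binned every 5 min and totalled; plasma drug measured; one-way ANOVA with Dunnett's versus vehicle.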

Rattus norvegicus [11] = assay: Plasma concentration in formalin-induced Sprague-Dawley rat at 30 mg/kg, po by open-field test; format: ADME, organism-based; set-up: dose 30 mg/kg, route oral; details: in vivo; outline: as §2
Plasma = assay: Unbound plasma concentration in Sprague-Dawley rat at 3 mg/kg, po; format: ADME, organism-based; set-up: dose 3 mg/kg, route oral; details: in vivo
Rattus norvegicus [12] = assay: Plasma concentration in Sprague-Dawley rat at 30 mg/kg, po by open-field test; format: ADME, organism-based; set-up: dose 30 mg/kg, route oral; details: in vivo; outline: as §3
Rattus norvegicus [13] = assay: Plasma concentration in formalin-induced Sprague-Dawley rat at 20 mg/kg, po by open-field test; format: ADME, organism-based; set-up: dose 20 mg/kg, route oral; details: in vivo; outline: as §2
Rattus norvegicus [14] = assay: Plasma concentration in Sprague-Dawley rat at 3 mg/kg, po by open-field test; format: ADME, organism-based; set-up: dose 3 mg/kg, route oral; details: in vivo; outline: as §3
Rattus norvegicus [15] = assay: Plasma concentration in Sprague-Dawley rat at 10 mg/kg, po by open-field test; format: ADME, organism-based; set-up: dose 10 mg/kg, route oral; details: in vivo; outline: as §3

| Structure (SMILES) | solubility [1] [µg/mL] | solubility [2] [µg/mL] | Papp (LLC-PK1 [3]) [×10⁻⁶ cm/s] | Papp (LLC-PK1 [4]) [×10⁻⁶ cm/s] | AUC [5] [ng·h/mL] | solubility [6] [µg/mL] | bioavailability [7] [%] | concentration (Rattus norvegicus [8]) [nM] | concentration (Rattus norvegicus [9]) [nM] | concentration (Rattus norvegicus [10]) [nM] | concentration (Rattus norvegicus [11]) [nM] | Cp(f) (Plasma) [nM] | concentration (Rattus norvegicus [12]) [nM] | concentration (Rattus norvegicus [13]) [nM] | concentration (Rattus norvegicus [14]) [nM] | concentration (Rattus norvegicus [15]) [nM] |
| --- | --- | --- | --- | --- | --- | --- | --- | --- | --- | --- | --- | --- | --- | --- | --- | --- |
| CC(=O)Nc1cccc(Nc2ncnc(N3CCc4ccccc4C3)n2)c1 | 1 (≈ 2.77 µM) | 42 (≈ 117 µM) | 29.3 | 29.3 | 126 | 31 (≈ 86 µM) | – | – | – | – | – | – | – | – | – | – |
| CC(=O)Nc1cccc(Nc2ncnc(N3CCC(OCc4ccccc4)CC3)n2)c1 | 15 (≈ 35.8 µM) | 157 (≈ 375 µM) | 22.2 | 22.2 | – | 86 (≈ 205 µM) | 19 | – | – | – | – | – | – | – | – | – |
| CC(=O)Nc1cccc(Nc2ncnc(N3CCC(OCc4ccc(OC(F)(F)F)cc4)CC3)n2)c1C | – | – | – | – | – | – | 67 | 500 | 1400 | 2900 | 4400 | 14 | 5400 | 3200 | 500 | 1400 |
| CC(=O)Nc1cccc(Nc2ncnc(N3CCC(OCc4ccc(C(F)(F)F)cc4)CC3)n2)c1C | – | – | – | – | – | – | 27 | – | – | – | – | – | – | – | – | – |
| CC(=O)Nc1cccc(Nc2ncnc(N3CCC(Oc4ccccc4)CC3)n2)c1 | 11 (≈ 27.2 µM) | > 200 | 26.1 | 26.1 | – | 110 (≈ 272 µM) | 52 | – | – | – | – | – | – | – | – | – |
